A short description of this data set: Toxicity liver stage against HepG2, at 10uM. Particulars: human, HepG2-A16-CD81EGFP cells; read-out: INHIBITION
Further details: test concentration 10 uM, cell line HepG2-A16-CD81EGFP. It counts as cell-based. In a few lines:
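Uninfected HepG2-A16-CD81EGFP cells, 3 × 10^3 per well, 1536-well, plated on prespotted compound at 10 μM final, parasite-free screening media added to match infected plates; puromycin 10 μM positive, DMSO 0.5% negative; run in parallel with 48 h PbLuc assay at 37 °C, 5% CO2; viability by CellTiter-Glo luminescence, normalized to controls.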
Regarding `COc1ccc(Cl)cc1NCCC(=O)NCCNc1cnccn1`, the cytotoxicity at 10 µM was -10.3%. Take `CSc1ccc(C2CC(=O)Nc3c2c(=O)[nH]c2ncnn32)cc1` (configuration not stated): the cytotoxicity at 10 µM was -8.22%. Consider `CCc1nc(C2CCCN2C(=O)c2ccc3c(c2)nnn3C)no1` (configuration not stated), for which the cytotoxicity at 10 µM was -4.35%. Then `Cn1cccc1C(=O)N1C[C@H]2CN(Cc3cccs3)C[C@H]2C1`, with 2.02%; and `CCCC(=O)Nc1sc(C(=O)OCC)c(C)c1C#N`, with 8.29%; and `COCc1noc(CN2CC(=O)N(C)c3ccccc3C2=O)n1`, with -6.3%. For the molecule `CN(CC(=O)Nc1cccnc1)C1CCCN(c2cccnn2)C1` (configuration not stated), the cytotoxicity at 10 µM was -2.42%. On to `CS(=O)(=O)CC(=O)N1C[C@@H]2CN(Cc3ccoc3)CCO[C@@H]2C1`, for which the cytotoxicity at 10 µM was -69.2%.

Take `Cc1nn(C)c2ncnc(N3CCCC(C)(O)C3)c12` (configuration not stated): the cytotoxicity at 10 µM came to 0.541%. Under `Fc1cccc(CN2CCC(c3noc(-c4cnccn4)n3)CC2)c1F` stands -1.37%. For `O=C(NCc1ccccn1)NCC(c1ccco1)N1CCCCC1` (configuration not stated), the cytotoxicity at 10 µM is -2.93%.

Turning to `Cc1[nH]nc(CCC(=O)NCC2COc3ccccc3C2)c1C` (configuration not stated), the cytotoxicity at 10 µM was -43.4%. Then `O=C(N[C@@H]1CCN(C(=O)C2CCOCC2)C[C@H]1O)c1ccccn1`, with -2.88%; and `O=C1C(NCc2ccc3c(c2)CCO3)CCN1Cc1ccccc1` (configuration not stated), with 6.39%. Turning to `O=C(NCC1(CO)CC1)c1nnn(-c2ccc(F)cc2)c1C1CC1`, the cytotoxicity at 10 µM was -1.06%. For `CCCc1nc(CNc2cccc(C(=O)N3CCCC(O)C3)c2)no1` (configuration not stated), the cytotoxicity at 10 µM is -5.35%. Under `CC(C)n1ccnc1C1CCN(Cc2ccc(Cl)c(F)c2)CC1` stands -3.59%; under `COc1ccc(CCC2CCCN(C(=O)c3cnc(N)nc3C)C2)cc1` (configuration not stated), 1.14%. Consider `CN(C)CCNC(=O)c1cc2c(s1)CCN2S(C)(=O)=O`, for which the cytotoxicity at 10 µM was 0.705%. Under `CC(C)c1nn(C)c(N(C)C)c1CNC1CCCCNC1=O` (configuration not stated) stands 2.91%; under `COc1ccc2c(c1)CC(C1CCOCC1)N(C(=O)c1ccnn1C)C2` (configuration not stated), -0.516%. On to `O=C(O)c1ncccc1OCC(F)(F)F`, for which the cytotoxicity at 10 µM was -8.76%.

With `CCCN1CCC(CNC(=O)C2(c3ccccc3)CCC2)C1` (configuration not stated), the cytotoxicity at 10 µM is -6.29%.

With `CC1=CC[C@@H]2CN(C(=O)c3ccc(-c4nc[nH]n4)cc3)C[C@@H]2C1`, the cytotoxicity at 10 µM came to 0.417%. Regarding `Cc1ccsc1CNCCCOc1ccccn1`, the cytotoxicity at 10 µM is -0.575%.

In the case of `CC(=O)NCC1CCN(c2cc(C)nc(-c3ccncc3)n2)CC1`, the cytotoxicity at 10 µM was -1.36%. Under `COCCCC(=O)N(C)c1ccc(F)c(Cl)c1` stands -0.577%. Then `COCC1CCCN(C(=O)c2ccccc2NCc2cccnc2)C1` (configuration not stated), with 8.47%; and `Cc1nn(C)c2cnn(Cc3ccc(C(=O)NC4CC4)cc3)c12`, with 6.42%. Regarding `Fc1cccc(CNc2cncc(-n3cccn3)n2)c1`, the cytotoxicity at 10 µM turned out to be 0.959%. Then `Cn1cc(C(=O)N2CCCC2c2noc(C3CC3)n2)c2ccccc21` (configuration not stated), with -0.249%. Then `Cc1ncnc2c1CCN(S(=O)(=O)C1CC1)CC2`, with -108%; and `c1coc(CN2CCC3(CC2)COC(COCC2CC2)C3)c1` (configuration not stated), with -4.37%.

`COc1cc(Cl)c(NCc2c(C)noc2C)cc1OC`: the cytotoxicity at 10 µM was found to be 8.77%. Then `CC(=O)N(C)Cc1cccc(NC(=O)CCCc2nc(C(C)C)no2)c1`, with -2.07%; and `CC(=O)Nc1ccc(CN(C)Cc2snnc2C)cc1`, with -2.17%. On to `CCC(CO)NCc1ccc(-c2ccc(F)c(Cl)c2)o1` (configuration not stated), for which the cytotoxicity at 10 µM was 5.24%.

For `Cn1ccnc1CCNC(=O)C1CCCN(Cc2cccc(F)c2)C1` (configuration not stated), the cytotoxicity at 10 µM was -6.87%. Then `COCCN(CC(C)C)c1cc(C)ncn1`, with 1.38%; and `Cc1cnc(C(=O)N2CCN(Cc3csc(C)n3)CC2)cn1`, with -132%. Under `CC(C)c1sc(Br)nc1C(=O)NCc1ccco1` stands -2.89%; under `CCCc1n[nH]c(C2CN(C(=O)CCCn3cccn3)CCO2)n1` (configuration not stated), -7.87%; under `Cc1ccccc1C(=O)N1CCC2(CC1)CC(c1cnn(C)c1)CO2` (configuration not stated), -75%. As for `CCc1nc(CN2CCN(C(=O)CCc3ccccc3)CC2)cs1`, the cytotoxicity at 10 µM worked out at 5.25%. With `CCOc1ccc(NC(=O)N2CCOC(C(N)=O)C2)cc1C` (configuration not stated), the cytotoxicity at 10 µM is -140%. Then `CCN(CC)C(=O)C1CCCN1C(=O)c1cccc(-n2cnnn2)c1` (configuration not stated), with -14.9%; and `Cn1ncc2c1NC(=O)CC2c1cc(Cl)ccc1F` (configuration not stated), with 78.6%; and `CN(C)C(=O)CC1CC2(CCN(Cc3ccco3)CC2)c2ccccc21` (configuration not stated), with -11.3%.

Turning to `CC(C)(C)c1ccc(=O)n(CN2CCCC(C(F)(F)F)C2)n1` (configuration not stated), the cytotoxicity at 10 µM was -2.19%.

Regarding `Cc1ccc(CNC2(Cc3cc(-c4ccccc4)on3)COC2)o1`, the cytotoxicity at 10 µM is -3.24%. Regarding `COc1cc(-c2nc(N)n[nH]2)cc(OC)c1OC`, the cytotoxicity at 10 µM is -10.2%.

Consider `CCN1C[C@H]2CCN(C(=O)NC3CCCC3)CC[C@H]2S1(=O)=O`, for which the cytotoxicity at 10 µM is -3.52%. Regarding `CCOc1ccc2c(c1)C=C(C(=O)NC(C)Cn1cccn1)CO2` (configuration not stated), the cytotoxicity at 10 µM is 6.95%. In the case of `COc1cccc(N2CCN(C(=O)CO)CC2=O)c1`, the cytotoxicity at 10 µM worked out at 0.995%. Then `O=C(NC1CCCCC1)N1C[C@H]2CN(c3cnccn3)C[C@@]2(C(=O)O)C1`, with 13.7%; and `CN1CCCC1c1nccnc1-c1ccc(C(=O)O)cc1` (configuration not stated), with 11%. Then `CCOCCCNCc1cc(O)c2cc(C)ccc2n1`, with -11.1%; and `CC(CO)CN(Cc1ccccc1)Cc1c[nH]cn1` (configuration not stated), with 6.04%.

As to `Cc1noc(C)c1CCC(=O)N(C)C(C)c1cccs1` (configuration not stated), the cytotoxicity at 10 µM was 7.93%. Take `COC(=O)[C@H]1CN(C(=O)NC(C)C)CCN1C(=O)C1CCCCC1`: the cytotoxicity at 10 µM turned out to be 1.35%.

In the case of `Cc1cnn(C(C)C2CC2)c1NC(=O)c1ncccc1O` (configuration not stated), the cytotoxicity at 10 µM was 7.4%. As for `CN(C)c1ncc2c(n1)C1(CCN(CC3CC3)C1)COC2` (configuration not stated), the cytotoxicity at 10 µM is -12.9%. Then `Cn1cnc(S(=O)(=O)N2C[C@H]3CC[C@@H](C2)N(Cc2cscn2)C3=O)c1`, with -20.2%. For the molecule `COc1cccc(OCc2cc(C(=O)NC[C@H]3CCCN3)n[nH]2)c1`, the cytotoxicity at 10 µM was -4.9%. Then `Cc1cc(CNC2CCc3nc(C(C)C)nn3C2)on1` (configuration not stated), with 7.61%; and `Oc1nc(N2CCCC2)nc2c1CCN(Cc1cccnc1)CC2`, with -7.25%.

On to `COc1ccccc1OCC(=O)NS(=O)(=O)c1ccc(F)cc1F`, for which the cytotoxicity at 10 µM was 8.68%. Under `Cc1cnn(CCNCc2ccc(OCc3csc(C)n3)cc2)c1` stands -6.32%; under `O=C(c1ccoc1)N1CCCC1C1CCN(Cc2ccccc2)CC1` (configuration not stated), -10.6%.

For the molecule `CCCNC(=O)[C@@H]1CCCN1[C@@H](C(=O)NC)C1CC1`, the cytotoxicity at 10 µM was found to be 1.32%. Under `Cn1ccnc1C(=O)N[C@@H]1CN(Cc2cccs2)[C@@H]2CCCO[C@@H]21` stands 3.16%. In the case of `CC(Nc1cccc(CN2CCOC2=O)c1)C(=O)N1CCNC1=O` (configuration not stated), the cytotoxicity at 10 µM was -1.63%. Then `CN(Cc1cc(Br)cn1C)C(=O)c1ccon1`, with -3.33%; and `Cn1nnc2cc(C(=O)N3CCC(Nc4cccnn4)CC3)ccc21`, with -2.85%; and `O=C(Cn1cnc2sccc2c1=O)NCCc1nnc2ccccn12`, with 3.57%. Then `Cc1noc(-c2cccnc2N(C)Cc2ccc([S+](C)[O-])cc2)n1` (configuration not stated), with 46%; and `CCS(=O)(=O)CCNC(=O)NC(C)c1ccc(C)s1` (configuration not stated), with -8.64%. With `Cc1cccc(Nc2cc(C)nc(C3CCN(C(C)C)C3)n2)n1` (configuration not stated), the cytotoxicity at 10 µM is 9.93%. With `Cc1ccc(CNCc2nccn2C)c(OCC2CC2)c1`, the cytotoxicity at 10 µM was -4.52%. Under `O=C(Cc1ccsc1)N1C[C@@H]2CN(Cc3ccoc3)CCO[C@@H]2C1` stands -1.73%.

On to `Cc1ccc(Cl)cc1NC(=O)Nc1c[nH]c(=O)[nH]c1=O`, for which the cytotoxicity at 10 µM was -7.58%. Take `CCC(CO)N(Cc1ccccn1)C(=O)c1ccc(F)c(F)c1` (configuration not stated): the cytotoxicity at 10 µM was -0.273%. As to `CN1CCCC(C(=O)N2CCC(Oc3ccccn3)CC2)C1` (configuration not stated), the cytotoxicity at 10 µM is -5.15%. With `CC(C)c1[nH]c2ncccc2c1CN1CCOCC1`, the cytotoxicity at 10 µM was found to be 0.752%. `CC(C)c1nc(C2CCCN(C(=O)c3cccc4c3OCO4)C2)no1` (configuration not stated): the cytotoxicity at 10 µM is -12%. `Cc1cc(C)n(CC2CCCCN2C(=O)c2ccc(C(N)=O)cc2)n1` (configuration not stated): the cytotoxicity at 10 µM was 3.09%. Regarding `O=C(c1ncoc1C1CCCO1)N1CCCC2(CCCCC2)C1` (configuration not stated), the cytotoxicity at 10 µM was -5.14%.

In the case of `CC(C)NC(=O)C1CCC2(CCN(Cc3cnn(C)c3)CC2)C1` (configuration not stated), the cytotoxicity at 10 µM stood at 2.77%. For `O=C(c1cccs1)N1CCOCC2(C1)CN(c1cccnc1)C(=O)CO2` (configuration not stated), the cytotoxicity at 10 µM was determined as 3.36%.

`Cc1cc(C2CCCN2C(=O)CN(C)Cc2ccccc2)no1` (configuration not stated): the cytotoxicity at 10 µM was determined as 5.1%. As to `CCCn1c(C)c(CC(=O)N[C@H](C)C(=O)OC)c2c1CC(C)(C)CC2=O`, the cytotoxicity at 10 µM is -2.06%.

Regarding `CN(C(=O)c1cnc(N2CCOCC2)nc1)C1Cc2ccccc2C1`, the cytotoxicity at 10 µM is -3.97%. Turning to `Cc1c(C(=O)N2CCC3(CCCN(CC4CC4)C3=O)C2)ccn1C` (configuration not stated), the cytotoxicity at 10 µM is -3.92%. Then `O=c1cc(CN2CC[C@@]3(O)CCCC[C@H]3C2)c2cccc3c2n1CCC3`, with -0.948%; and `Cc1nc2cc(C(=O)N3C[C@@H](NS(C)(=O)=O)[C@H](C(C)C)C3)ccc2[nH]1`, with -4.47%. On to `O=C(NCCc1nnc2n1CCC2)NC1(c2cccc(F)c2)CC1`, for which the cytotoxicity at 10 µM worked out at 3.07%.

Take `O=S1(=O)CCCN1Cc1coc(-c2cccs2)n1`: the cytotoxicity at 10 µM is 17.5%.

The record behind these values is ChEMBL document CHEMBL4513216, “Probing the Open Global Health Chemical Diversity Library for Multistage-Active Starting Points for Next-Generation Antimalarials” (ACS Infect Dis, 2020).
